HMGR II inh – inhibitors of E. faecalis class II HMGR, primary screen, biochemical, Enterococcus faecalis | inhibition, % at 10 µM | purified E. faecalis HMGR, NADPH absorbance 340 nm kinetic | actives 0.41% (n = 190,000);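 active = inhibition above a set limit, the median over all tested compounds plus 3 SD, cut at about 9.5% in these data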;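 note: enzyme runs in reverse so mevalonate oxidation gives rising NADPH absorbance; 0% = complete reaction with DMSO and 100% = background rate lacking mevalonate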
MT stabilize HCS – microtubule stabilizers in HeLa cells, primary screen, imaging, high-content imaging; % tubulin-high responders, % at 10 µM; actives 0.83% (n = 200,000); HeLa tubulin immunostaining HCS, 24 h; share of cells brighter than vehicle mean+2SD; AID 2205, 2009;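 active = plate Z-score above 3 for both tubulin-high and condensed-nucleus cell shares, with cell loss under 80%, at 10 µM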;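 note: anti alpha tubulin signal scored within the nucleus-defined area of each cell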
bCat nuc transl – modulators of beta-catenin nuclear translocation, primary screen, imaging, HeLa cells, immunofluorescence, high-content; nuclear translocation activity, % at 5 µM; actives 0.3% (n = 190,000); AID 1665, 2009;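 active = nuclear translocation activity above 50% at 5 µM, with a well cell count of 50 or more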;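 note: per-cell ratio of nuclear to cytoplasmic median beta-catenin stain intensity; plate controls were DMSO negative control for no effect and GSK-3 inhibitor IX positive control for full effect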
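Assay system: human HeLa cells, native beta-catenin; doses: 5 µM primary, 0.02–20 µM confirmation; incubation: compound treatment 24 h, 37°C, 5% CO2; technique: fluorescence imaging of beta-catenin antibody stain plus DAPI; measure: % activation, nuclear-to-cytoplasmic median beta-catenin signal ratio per cell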
Yeast lifespan up – compounds extending yeast replicative lifespan, primary screen, S. cerevisiae, OD615; S. cerevisiae growth with nicotinamide; deaD strain in restrictive glucose medium; inhibition of the nicotinamide effect, % at 10 µM; actives 0.68% (n = 130,000); AID 775, 2007;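 active = inhibition above a set limit, placed 3 SD over the median of all compounds, cut at about 26% in these data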;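 note: 0% = nicotinamide-treated wells and 100% = cells grown without nicotinamide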
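Material: Modified budding yeast, DeaD strain | Medium: Restrictive glucose medium | Probe or stimulus: 1.5 mM nicotinamide | Dosing: Single dose 10 µM compound, 0.25% DMSO | Times: 48 h at 30 °C | Technique: OD615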
BB579 growth dn – growth inhibitors of yeast BB579 in restrictive medium, primary screen, yeast lifespan-shortening project, S. cerevisiae; AID 804, 2007; actives 0.51% (n = 140,000); inhibition, % at 10 µM; OD615, 48 h;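 active = inhibition above a set limit, 3 SD over the mean compound inhibition, cut at about 44% in these data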
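Assay system – yeast BB579 (DeaD) · Dosing – single compound dose of 10 µM, 0.25% DMSO final · Detection – OD615 turbidity measurement · Buffer or medium – CSMM-D restrictive synthetic medium containing dextrose (glucose) · Benchmarks – positive control amphotericin B 10 µg/mL · Incubation – 48 h exposure, 30 °C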
RAM inhibit – inhibitors of the yeast RAM network, primary screen, dse1pr::URA3 reporter, 5-FOA selection; S. cerevisiae dse1pr::URA3 reporter, 5-FOA growth OD615, 2 d; analog-sensitive cbk1-as2 kinase mutant strain; inhibition, % at 50 µM; actives 1.8% (n = 190,000);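 active = inhibition above a set limit, 3 SD over mean compound inhibition, cut at about 8.4% in these data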;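 note: 0% = DMSO-only wells with no growth and 100% = 10 µM 1-NA-PP1 full growth; inhibition rescues growth on 5-FOA so higher OD means more RAM inhibition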
The depositor's hits bear a star; nt = not tested or not shown. Shown are actives, neighbours in structure and some others; about 3.5% of the full set was active somewhere.

SMILES | HMGR II inh | MT stabilize HCS | bCat nuc transl | Yeast lifespan up | BB579 growth dn | RAM inhibit
CSC(=NC#N)N1CCN(c2ccc([N+](=O)[O-])cc2)CC1 | -1.9 | 4.2 | 0.3 | nt | nt | 2.1
O=C1OC2(CCCCC2)OC(=O)C1=CNc1nc2ccccc2s1 | 0.7 | 1.5 | nt | 69.5* | -42.4 | 0.9
Cc1cccc2[nH]c(SCC(=O)N3CCOCC3)nc12 | 11.4* | 4.5 | 0.7 | nt | nt | 1.5
O=C(Nc1ccccc1N1CCOCC1)c1ccc(Cl)c(S(=O)(=O)NCc2ccco2)c1 | 1.7 | 2.4 | -3.3 | nt | nt | 1.2
COc1ccccc1NC(=S)NC1CCC(CC2CCC(NC(=S)Nc3ccccc3OC)CC2)CC1 (stereo not drawn) | -4.8 | 2.1 | 3.8 | -1.7 | -11.2 | 3.2
CCOC(=O)CNC(=O)C12CC3CC(C1)CC(c1ccc(C)cc1)(C3)C2 | -4.1 | 3.8 | 0.1 | nt | nt | 1.5
N/C(Cc1ccc(Cl)cc1)=N\OC(=O)c1ccc2ccccc2c1 | -0.5 | 3.9 | -1.8 | -3.9 | -4.7 | 2.4
O=C(CN(c1ccccc1F)S(=O)(=O)c1ccccc1)NC1CCCCCC1 | -1.8 | 2.1 | -4.5 | -4.1 | -28.1 | 10.6*
COc1cc(S(=O)(=O)Nc2cccc(C)c2)ccc1N=Cc1c(C)[nH]n(-c2ccccc2)c1=O | 2.4 | 18.3* | -2.4 | -4.9 | -32.5 | 8.5*
O=C1CCCN2N=C(SCC(=O)N3N=C(c4ccc(Br)cc4)CC3c3ccc(F)cc3)SC2=N1 (stereo not drawn) | -1.3 | 2.5 | -4.1 | nt | nt | 10.9*
Cc1cccc2cc(C#N)c(NCc3ccccc3)nc12 | -1.1 | 2.9 | 2.0 | nt | nt | 6.8
CCCCCC(=O)N1CCCCC1 | nt | nt | 0.2 | nt | nt | nt
Nc1ccc(O)c2c1C(=O)c1ccccc1C2=O | -10.2 | 9.6 | -4.0 | -4.8 | 69.4* | 3.4
Cc1ccc(NC(=O)CCC(=O)OCC(=O)c2ccc(Oc3ccc([N+](=O)[O-])cc3)cc2)cc1C | -4.5 | 1.3 | 1.0 | -3.5 | -11.3 | 10.6*
O=S(=O)(c1cnc(Cl)c(Cl)c1)N1CCN(c2ncccn2)CC1 | nt | nt | -2.5 | nt | nt | nt
CCc1cc2c(=O)c(-c3ccc4c(c3)OCCO4)c(C)oc2cc1OS(C)(=O)=O | 1.2 | 10.9* | 1.8 | 3.9 | -34.6 | 1.9
O=C(COC(=O)CC1CC2CCC1C2)Nc1cccc(S(=O)(=O)NC2=NCCCCC2)c1 (stereo not drawn) | 0.6 | 3.7 | -2.2 | nt | nt | 0.8
O=C(Nc1ccc(F)cc1)C1CC(=O)n2ncnc2N1 (stereo not drawn) | -3.5 | 4.6 | 1.5 | nt | nt | 1.7
Cc1ccc(C(=O)NNC(=S)NC(=O)c2ccc(Cl)cc2)cc1 | 0.1 | 3.9 | nt | 95.0* | -32.3 | 1.1
COc1ccc([N+](=O)[O-])cc1NC(=O)C(C)OC(=O)/C=C/c1ccco1 (stereo not drawn) | 4.0 | 2.3 | 0.2 | -7.3 | -70.2 | 3.0
O=C(/C=C/N1CCOCC1)c1ccc(-c2ccccc2)cc1 | -2.5 | 3.3 | -2.2 | -31.6 | 98.6* | 1.8
CC(C)C(NC(=O)c1ccccc1)C(=O)NCCc1ccccc1 (stereo not drawn) | 0.0 | 1.5 | -6.1 | nt | nt | 0.6
CCN(CC)c1ccc(/C=N\NC(=O)c2cccc3cc[nH]c23)cc1 | nt | nt | 1.3 | nt | nt | nt
Cc1ccc(C(CC(=O)c2ccc(Cl)cc2)C(=O)O)cc1 (stereo not drawn) | 0.8 | 3.3 | -3.4 | nt | nt | 0.8
Cn1c(/C=C/c2ccc([N+](=O)[O-])o2)nc2ccccc2c1=O | -7.8 | 1.8 | 11.6 | 2.9 | 81.9* | 0.4
SMILES | HMGR II inh | MT stabilize HCS | bCat nuc transl | Yeast lifespan up | BB579 growth dn | RAM inhibit
Oc1ccc(C2=Nn3c(nnc3-c3ccco3)SC2)cc1O | 12.3* | 34.4 | -1.1 | -5.1 | -7.7 | 1.5
Cc1cnc(NC(=O)c2cc3ccccc3o2)s1 | 29.7* | 3.6 | 0.0 | nt | nt | 4.1
CCOC(=O)c1ccc(N2C(=O)c3n[nH]c(C)c3C2c2ccc(OC)cc2)cc1 (stereo not drawn) | -5.2 | 3.1 | -6.4 | -9.0 | -48.6 | 2.2
CC(C)CC(O)(CC(C)C)C(=O)NNc1ccccc1 | 15.4* | 2.6 | -0.6 | nt | -11.5 | 0.5
Cc1nc2ccccn2c1C(=O)CSc1cccc(Cl)c1 | -9.5 | 5.4 | -2.2 | nt | nt | -1.4
Cc1cccc(N2CCN(C(=S)c3ccc(-c4ccccc4[N+](=O)[O-])o3)CC2)c1 | -5.9 | 23.2* | 0.8 | 3.5 | -65.4 | 10.8*
Cn1cnnc1SCC(=O)Nc1ccc(OC(F)F)cc1 | 1.5 | 4.4 | -0.7 | nt | nt | 3.5
COc1ccccc1N(CN1CCCC1=O)C(=O)c1ccccc1F | 5.3 | 4.7 | -0.9 | -15.7 | -4.7 | 0.0
COc1ccc(CCNC(=O)c2c(O)c3cccc4c3n(c2=O)CC4)cc1 | -1.7 | 5.0 | 0.6 | 30.3 | -55.1 | 8.5*
Cc1ccc(Oc2ncccc2C(=O)NCC(=O)O)cc1 | nt | nt | -2.5 | nt | nt | nt
CCN(CC)N=Nc1ccc(S(N)(=O)=O)cc1 | 10.2* | 1.9 | 0.1 | nt | nt | 0.2
CC1(C)CC(=O)c2cc(C(=O)N3CCN(CCO)CC3)c(=O)n(-c3ccc(Cl)cc3)c2C1 | 11.0* | 1.6 | -0.8 | -14.5 | 0.3 | 0.0
COc1ccc(C(=O)/C=C/N2CCCCC2)cc1OC | 2.4 | 5.7 | -0.4 | -5.7 | 53.1* | 3.4
Cc1cccc(NC(=S)NC(=O)/C=C/c2ccco2)c1 | -5.9 | 22.1* | 52.2* | nt | nt | 1.6
CCCCC1C(=O)CC[C@H]2[C@@H]1CC(=O)[C@@H]2C/C=C\CCCC(=O)O (stereo partly drawn) | -2.2 | 2.1 | nt | 50.0* | -40.2 | 0.6
COc1ccc(C)cc1S(=O)(=O)N1CCC(C(=O)NCCc2ccccc2)CC1 | -5.3 | 3.1 | 1.4 | 27.9* | 8.5 | 0.2
O=C(O)c1cc2c(s1)-c1ccccc1CC2 | -1.2 | 2.8 | -0.9 | -6.9 | 45.5* | -0.1
CCCCC(=O)Nc1nc2ccc(C(=O)OC)cc2s1 | 0.2 | 24.7* | 0.6 | nt | nt | 4.3
COc1cc(/C=C/C(=O)OCC(=O)Nc2ccc(NC(C)=O)cc2)cc(S(=O)(=O)N2CCc3ccccc32)c1OC | -2.7 | 4.4 | 2.8 | nt | nt | 10.3*
O=C(O)CC1=C(Nc2ccccc2)C(=O)N(c2ccccc2)C1c1ccc(Br)cc1 (stereo not drawn) | -4.0 | 1.5 | 0.4 | nt | nt | 2.8
CN(C[C@H](Cc1ccccc1)N(C[C@H](Cc1cccc2ccccc12)N(CCc1ccccc1)N=O)N=O)N=O | nt | nt | 0.3 | nt | nt | nt
O=C1c2ccccc2C(=O)N1Cc1ccco1 | -0.8 | 2.6 | -1.4 | -11.0 | 43.9* | 1.0
O=C(N/N=C/C(Cl)=C\c1ccccc1)c1cnccn1 | -3.5 | 0.8 | nt | -19.7 | -28.4 | 0.1
